Source: ChEMBL document CHEMBL1781963, “Discovery of novel hepatoselective HMG-CoA reductase inhibitors for treating hypercholesterolemia: a bench-to-bedside case study on tissue selective drug distribution” (Bioorg Med Chem Lett, 2011)

How the values were obtained:
[1] = Drug excretion in human urine after 24 hrs; type: ADME, tissue-based; settings: read-out: Activity
Summary of the method: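 Single ascending oral dose in healthy volunteers; the percentage of drug excreted in urine was measured at 24 h post dose.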

[2] = Cmax in human plasma at 40 mg administered as single dose; type: ADME, organism-based; parameters: dose 40 mg
Summary of the method: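 Phase 1 single ascending oral dose in healthy volunteers, about 5–6 subjects per dose. Total plasma drug Cmax and AUC(0-∞) were measured. Free-drug exposures were derived using plasma protein binding.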

Plasma [3] = test: fCmax in human plasma at 40 mg administered as single dose; type: ADME, cell-free
Summary of the method: (§1)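 Phase 1 single ascending oral dose in healthy volunteers, with N per dose group. Total plasma Cmax and AUC(0-∞) were measured. Free-drug exposures were derived from these using plasma protein binding (human plasma fu measured at 0.5 μg/mL).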

Plasma [4] = test: fAUC (0 to infinity) in human plasma at 40 mg administered as single dose; type: ADME, cell-free; summary of the method: as §1
OATP2B1 = biological target: T1, OATP2B1 (Homo sapiens, UniProt O94956); test: Drug uptake by human hepatic OATP2B1 transporter expressed in HEK293 cells at 10 uM relative to wild-type HEK293 cells; type: ADME, cell-based; settings: HEK293 cells expressing OATP2B1, read-out: FC
T1 sequence (O94956 whole entry): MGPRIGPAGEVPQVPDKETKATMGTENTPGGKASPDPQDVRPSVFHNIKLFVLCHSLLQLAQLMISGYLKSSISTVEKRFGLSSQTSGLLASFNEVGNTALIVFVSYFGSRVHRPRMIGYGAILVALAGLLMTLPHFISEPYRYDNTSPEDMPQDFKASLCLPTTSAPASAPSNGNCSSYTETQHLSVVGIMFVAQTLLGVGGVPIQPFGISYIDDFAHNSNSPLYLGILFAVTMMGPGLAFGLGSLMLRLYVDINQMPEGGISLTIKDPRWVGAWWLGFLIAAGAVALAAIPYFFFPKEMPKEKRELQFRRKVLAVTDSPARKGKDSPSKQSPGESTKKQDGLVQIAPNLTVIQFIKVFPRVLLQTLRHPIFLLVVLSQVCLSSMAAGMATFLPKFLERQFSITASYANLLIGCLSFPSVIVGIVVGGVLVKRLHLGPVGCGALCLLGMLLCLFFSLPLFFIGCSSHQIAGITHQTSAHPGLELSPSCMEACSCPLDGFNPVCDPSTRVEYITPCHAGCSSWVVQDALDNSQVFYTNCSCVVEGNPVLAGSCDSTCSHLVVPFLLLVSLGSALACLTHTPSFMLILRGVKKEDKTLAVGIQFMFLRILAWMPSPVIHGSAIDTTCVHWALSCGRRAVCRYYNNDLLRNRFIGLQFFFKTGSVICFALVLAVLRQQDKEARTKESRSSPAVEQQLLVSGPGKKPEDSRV
Summary of the method: (§2)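 Individual hepatic OATP transporters were over-expressed in CHO or HEK293 cells: rat rOatp1a1, rOatp1a4 and rOatp1b2, and human hOATP1B1, hOATP1B3 and hOATP2B1. Substrate uptake is expressed as fold difference relative to the wild-type parental line. Rosuvastatin/pravastatin served as positive control and midazolam as negative control in each assay.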

Rattus norvegicus [5] = test: fAUC (0 to 24 hrs) in rat at 1 mg/kg, iv; type: ADME, organism-based; parameters: dose 1 mg/kg, route intravenous; settings: in vivo
Summary of the method: (§3)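 Rat and dog given 1 mg/kg iv, or po at 10 mg/kg (rat) or 5 mg/kg (dog). Plasma sampled to 24 h. AUC(0-24) as free drug using plasma protein binding values. Geometric mean of n = 2 animals/group; dog po n = 3 or n = 1.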

Canis familiaris [6] = test: fAUC (0 to 24 hrs) in dog at 1 mg/kg, iv; type: ADME, organism-based, Canis lupus familiaris; parameters: dose 1 mg/kg, route intravenous; settings: in vivo; summary of the method: as §3
Canis familiaris [7] = test: fAUC (0 to 24 hrs) in dog at 5 mg/kg, po; type: ADME, organism-based, Canis lupus familiaris; parameters: dose 5 mg/kg, route oral; settings: in vivo; summary of the method: as §3
Rattus norvegicus [8] = test: fCmax in rat at 10 mg/kg, po; type: ADME, organism-based; parameters: dose 10 mg/kg, route oral; settings: in vivo
Summary of the method: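 Single po dose: rat 10 mg/kg (n = 2), dog 5 mg/kg (n = 1 or 3 animals). Values are geometric means. Cmax is given as free drug concentration using plasma protein binding values, which were determined at 0.5 μg/mL.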

[9] = Systemic plasma clearance in dog at 1 mg/kg, iv; type: ADME, organism-based, Canis lupus familiaris; parameters: dose 1 mg/kg, route intravenous; summary of the method: as §3
[10] = Oral bioavailability in dog at 5 mg/kg; type: ADME, organism-based, Canis lupus familiaris; settings: in vivo; summary of the method: as §3
OATP1A1 = biological target: T2, OATP1A1 (Rattus norvegicus, UniProt P46720); test: Drug uptake by rat hepatic OATP1A1 transporters expressed in CHO cells at 10 uM relative to wild type CHO cells; type: ADME, cell-based; settings: CHO cells expressing rat OATP1A1, read-out: FC; summary of the method: as §2
T2 sequence (P46720 whole entry): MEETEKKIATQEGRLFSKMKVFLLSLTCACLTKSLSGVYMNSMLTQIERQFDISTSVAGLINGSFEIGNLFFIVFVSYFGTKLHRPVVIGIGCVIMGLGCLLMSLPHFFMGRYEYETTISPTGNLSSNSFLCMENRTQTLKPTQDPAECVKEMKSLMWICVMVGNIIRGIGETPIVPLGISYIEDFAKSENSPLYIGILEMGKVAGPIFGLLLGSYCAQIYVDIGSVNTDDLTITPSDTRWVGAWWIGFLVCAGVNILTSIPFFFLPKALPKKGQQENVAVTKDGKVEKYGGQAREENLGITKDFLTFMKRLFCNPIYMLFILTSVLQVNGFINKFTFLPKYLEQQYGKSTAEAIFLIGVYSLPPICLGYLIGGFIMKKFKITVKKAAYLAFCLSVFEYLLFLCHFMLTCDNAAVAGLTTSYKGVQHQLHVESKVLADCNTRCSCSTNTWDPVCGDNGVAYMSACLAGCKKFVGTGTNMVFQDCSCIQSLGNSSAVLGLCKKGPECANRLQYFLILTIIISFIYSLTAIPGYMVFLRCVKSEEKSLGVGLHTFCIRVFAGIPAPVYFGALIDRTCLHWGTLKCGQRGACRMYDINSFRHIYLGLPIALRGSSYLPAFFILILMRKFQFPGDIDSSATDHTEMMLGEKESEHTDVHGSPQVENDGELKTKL

[11] = Ratio of fAUC (0 to 24 hrs) in liver to plasma in Sprague-Dawley rat at 10 mg/kg, po; type: ADME, organism-based; parameters: dose 10 mg/kg, route oral; settings: liver and plasma
Summary of the method: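 Sprague-Dawley rats given a single oral dose (10 or 25 mg/kg). Free drug measured in liver and plasma at 0, 0.5, 1, 2, 3, 4, 7 and 24 h, n = 3/time point.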

O=C([O-])C[C@H](O)C[C@H](O)CCn1c(-c2ccc(F)cc2)nc(C(=O)NCc2cccc(F)c2)c1C1CC1.[Na+]
dose excreted at 24 h [1]: < 1% | Cmax [2]: 2.25 ng/mL | fCmax (Plasma [3]): 0.653 ng/mL | fAUC (Plasma [4]): 1.81 ng·h/mL | uptake ratio at 10 µM (OATP2B1): 6.8 | fAUC (Rattus norvegicus [5]): 83 ng·h/mL | fAUC (Canis familiaris [6]): 293 ng·h/mL | fAUC (Canis familiaris [7]): 51 ng·h/mL | fCmax (Rattus norvegicus [8]): 2 ng/mL | clearance [9]: 25 mL/min/kg | bioavailability [10]: 2.2% | uptake ratio at 10 µM (OATP1A1): 4.4 | Kp uu [11]: 41

Cc1ccc(CNC(=O)c2nn(-c3ccc(F)cc3)c(CC[C@@H](O)C[C@@H](O)CC(=O)O)c2C(C)C)cc1
dose excreted at 24 h [1]: 12% | Cmax [2]: 1770 ng/mL | fCmax (Plasma [3]): 90.3 ng/mL | fAUC (Plasma [4]): 261 ng·h/mL | uptake ratio at 10 µM (OATP2B1): 1.4 | fAUC (Rattus norvegicus [5]): 10 ng·h/mL | fAUC (Canis familiaris [6]): 28 ng·h/mL | fAUC (Canis familiaris [7]): 64 ng·h/mL | fCmax (Rattus norvegicus [8]): 1.3 ng/mL | clearance [9]: 19 mL/min/kg | bioavailability [10]: 44% | uptake ratio at 10 µM (OATP1A1): 4.2

Cc1ncc2n1-c1ccc(Cl)cc1C(c1ccccc1F)=NC2 [MIDAZOLAM]
uptake ratio at 10 µM (OATP2B1): 0.7 | uptake ratio at 10 µM (OATP1A1): 1.7

CC[C@H](C)C(=O)O[C@H]1C[C@H](O)C=C2C=C[C@H](C)[C@H](CC[C@@H](O)C[C@@H](O)CC(=O)O)[C@H]21 [PRAVASTATIN]
uptake ratio at 10 µM (OATP1A1): 3.9

CC(C)c1nc(N(C)S(C)(=O)=O)nc(-c2ccc(F)cc2)c1/C=C/[C@@H](O)C[C@@H](O)CC(=O)O [ROSUVASTATIN]
uptake ratio at 10 µM (OATP2B1): 6.6 | uptake ratio at 10 µM (OATP1A1): 5.3 | Kp uu [11]: 30
